Assay results published in ChEMBL document CHEMBL3580554, “Design, synthesis, and anticonvulsant activity of new hybrid compounds derived from 2-(2,5-dioxopyrrolidin-1-yl)propanamides and 2-(2,5-dioxopyrrolidin-1-yl)butanamides” (J Med Chem, 2015).

Experiments:
[1] = Toxicity in ip dosed Swiss mouse assessed as induction of motor performance impairment measured within 60 seconds measured at 0.25 hrs of time to peak effect by Chimney test; type: organism-based; conditions: in vivo
In short: (§1)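 Neurotoxicity was measured i.p. in mice by the chimney test for motor impairment. It was given as the median neurotoxic dose (TD50, mg/kg) at the time of peak effect.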

Mus musculus [2] = test: Anticonvulsant activity in Swiss mouse assessed as protection against seizures at 100 mg/kg, ip dosed 0.25 hrs before initiation of maximal electroconvulsions by maximal electroshock test; type: functional
In short: (§2)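 Mice were dosed i.p. at a fixed 300 or 100 mg/kg (6 Hz: 100 mg/kg only). Protection was then scored against MES, sc PTZ or 6 Hz seizures at pretreatment times of 0.25, 0.5, 1 and 2 h. Groups were four mice, scored as number protected / number tested. This also gives the time course and time of peak effect.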

Mus musculus [3] = test: Anticonvulsant activity in Swiss mouse model of 6 Hz psychomotor seizure mode assessed as protection against seizures at 100 mg/kg, ip dosed 0.25 hrs before 6 Hz electrical stimulation by 6 Hz test; type: functional; in short: as §2
Mus musculus [4] = test: Anticonvulsant activity in Swiss mouse assessed as protection against seizures at 100 mg/kg, ip dosed 2 hrs before initiation of maximal electroconvulsions by maximal electroshock test; type: functional; in short: as §2
Mus musculus [5] = test: Anticonvulsant activity in Swiss mouse model of 6 Hz psychomotor seizure mode assessed as protection against seizures at 100 mg/kg, ip dosed 1 hr before 6 Hz electrical stimulation by 6 Hz test; type: functional; in short: as §2
Mus musculus [6] = organism: Mus musculus; test: Protective index, ratio of neurotoxic TD50 in Swiss mouse by Chimney test to anticonvulsant ED50 in Swiss mouse measured at 0.25 hrs of time to peak effect by maximal electroshock test
In short: (§3)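 Protective index was calculated as TD50 (chimney test, mouse, i.p.) divided by ED50 from the matching MES, sc PTZ or 6 Hz test, both taken at the time of peak effect.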

Mus musculus [7] = test: Anticonvulsant activity in Swiss mouse assessed as protection against seizures at 100 mg/kg, ip dosed 0.5 hrs before initiation of maximal electroconvulsions by maximal electroshock test; type: functional; in short: as §2
Mus musculus [8] = test: Anticonvulsant activity in Swiss mouse assessed as protection against seizures at 300 mg/kg, ip dosed 0.25 hrs before initiation of maximal electroconvulsions by maximal electroshock test; type: functional; in short: as §2
Mus musculus [9] = test: Anticonvulsant activity in Swiss mouse assessed as protection against seizures at 300 mg/kg, ip dosed 1 hr before pentylenetetrazole challenge by subcutaneous pentylenetetrazole seizure test; type: functional; in short: as §2
Mus musculus [10] = test: Anticonvulsant activity in Swiss mouse assessed as protection against seizures at 300 mg/kg, ip dosed 0.5 hrs before initiation of maximal electroconvulsions by maximal electroshock test; type: functional; in short: as §2
Mus musculus [11] = test: Anticonvulsant activity in Swiss mouse assessed as protection against seizures at 100 mg/kg, ip dosed 1 hr before pentylenetetrazole challenge by subcutaneous pentylenetetrazole seizure test; type: functional; in short: as §2
Mus musculus [12] = test: Anticonvulsant activity in ip dosed Swiss mouse assessed as protection against seizures measured at 0.25 hrs of time to peak effect by 6 Hz test by 6 Hz psychomotor seizure test; type: functional
In short: (§4)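 Median effective doses (ED50, mg/kg) were determined i.p. in mice at the time of peak effect in the MES, sc PTZ or 6 Hz tests. Only compounds giving at least 50% protection at 100 mg/kg in that test were taken forward.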

Mus musculus [13] = test: Anticonvulsant activity in ip dosed Swiss mouse assessed as protection against seizures measured at 0.5 hrs of time to peak effect by 6 Hz test by 6 Hz psychomotor seizure test; type: functional; in short: as §4
Mus musculus [14] = test: Anticonvulsant activity in ip dosed Swiss mouse assessed as protection against seizures measured at 0.5 hrs of time to peak effect by maximal electroshock test; type: functional; in short: as §4
Rattus norvegicus [15] = organism: Rattus norvegicus; test: Inhibition of [3H]BTX binding to sodium channel site 2 in rat cerebral cortex synaptosomes at 100 uM incubated for 60 mins by scintillation counting based radioligand displacement assay; type: subcellular
In short: (§5)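 Synaptoneurosomal preparations from rat cerebral cortex were used. The read-out was inhibition of specific [3H]BTX binding to the voltage-sensitive sodium channel (site 2), expressed as % inhibition of control specific binding. Compounds were tested at 1, 10, 100 and 500 μM. Inhibition above 50% was taken as significant.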

Mus musculus [16] = test: Anticonvulsant activity in ip dosed Swiss mouse assessed as protection against seizures measured at 0.25 hrs of time to peak effect by maximal electroshock test; type: functional; in short: as §4
Mus musculus [17] = test: Anticonvulsant activity in Swiss mouse assessed as protection against seizures at 100 mg/kg, ip dosed 2 hrs before pentylenetetrazole challenge by subcutaneous pentylenetetrazole seizure test; type: functional; in short: as §2
Mus musculus [18] = test: Anticonvulsant activity in Swiss mouse assessed as protection against seizures at 300 mg/kg, ip dosed 0.25 hrs before pentylenetetrazole challenge by subcutaneous pentylenetetrazole seizure test; type: functional; in short: as §2
Mus musculus [19] = test: Anticonvulsant activity in Swiss mouse assessed as protection against seizures at 300 mg/kg, ip dosed 2 hrs before initiation of maximal electroconvulsions by maximal electroshock test; type: functional; in short: as §2
Rattus norvegicus [20] = organism: Rattus norvegicus; test: Inhibition of [3H]BTX binding to sodium channel site 2 in rat cerebral cortex synaptosomes at 500 uM incubated for 60 mins by scintillation counting based radioligand displacement assay; type: subcellular; in short: as §5
Mus musculus [21] = organism: Mus musculus; test: Protective index, ratio of neurotoxic TD50 in Swiss mouse by Chimney test to anticonvulsant ED50 in Swiss mouse measured at 0.25 hrs of time to peak effect by 6 Hz test by 6 Hz psychomotor seizure test; type: functional; in short: as §3
Mus musculus [22] = test: Anticonvulsant activity in Swiss mouse assessed as protection against seizures at 300 mg/kg, ip dosed 2 hrs before pentylenetetrazole challenge by subcutaneous pentylenetetrazole seizure test; type: functional; in short: as §2
[23] = Toxicity in ip dosed Swiss mouse assessed as induction of motor performance impairment measured within 60 seconds measured at 0.5 hrs of time to peak effect by Chimney test; type: organism-based; conditions: in vivo; in short: as §1
Mus musculus [24] = test: Anticonvulsant activity in Swiss mouse assessed as protection against seizures at 300 mg/kg, ip dosed 1 hr before initiation of maximal electroconvulsions by maximal electroshock test; type: functional; in short: as §2
Mus musculus [25] = test: Anticonvulsant activity in Swiss mouse model of 6 Hz psychomotor seizure mode assessed as protection against seizures at 100 mg/kg, ip dosed 0.5 hrs before 6 Hz electrical stimulation by 6 Hz test; type: functional; in short: as §2
Mus musculus [26] = test: Anticonvulsant activity in Swiss mouse assessed as protection against seizures at 300 mg/kg, ip dosed 0.5 hrs before pentylenetetrazole challenge by subcutaneous pentylenetetrazole seizure test; type: functional; in short: as §2
Mus musculus [27] = test: Anticonvulsant activity in Swiss mouse model of 6 Hz psychomotor seizure mode assessed as protection against seizures at 100 mg/kg, ip dosed 2 hrs before 6 Hz electrical stimulation by 6 Hz test; type: functional; in short: as §2
Mus musculus [28] = test: Anticonvulsant activity in Swiss mouse assessed as protection against seizures at 100 mg/kg, ip dosed 0.25 hrs before pentylenetetrazole challenge by subcutaneous pentylenetetrazole seizure test; type: functional; in short: as §2
Mus musculus [29] = organism: Mus musculus; test: Protective index, ratio of neurotoxic TD50 in Swiss mouse by Chimney test to anticonvulsant ED50 in Swiss mouse measured at 0.5 hrs of time to peak effect by 6 Hz test by 6 Hz psychomotor seizure test; type: functional; in short: as §3
Rattus norvegicus [30] = organism: Rattus norvegicus; test: Inhibition of [3H]BTX binding to sodium channel site 2 in rat cerebral cortex synaptosomes at 10 uM incubated for 60 mins by scintillation counting based radioligand displacement assay; type: subcellular; in short: as §5
Mus musculus [31] = organism: Mus musculus; test: Protective index, ratio of neurotoxic TD50 in Swiss mouse by Chimney test to anticonvulsant ED50 in Swiss mouse measured at 0.5 hrs of time to peak effect by maximal electroshock test; in short: as §3
Mus musculus [32] = test: Anticonvulsant activity in ip dosed Swiss mouse assessed as protection against seizures measured at 0.5 hrs of time to peak effect by subcutaneous pentylenetetrazole seizure test; type: functional; in short: as §4
Mus musculus [33] = test: Anticonvulsant activity in ip dosed Swiss mouse assessed as protection against seizures measured at 0.25 hrs of time to peak effect by subcutaneous pentylenetetrazole seizure test; type: functional; in short: as §4
Mus musculus [34] = test: Protective index, ratio of neurotoxic TD50 in Swiss mouse by Chimney test to anticonvulsant ED50 in Swiss mouse measured at 0.5 hrs of time to peak effect by subcutaneous pentylenetetrazole seizure test; type: functional; in short: as §3
Rattus norvegicus [35] = organism: Rattus norvegicus; test: Inhibition of [3H]BTX binding to sodium channel site 2 in rat cerebral cortex synaptosomes at 1 uM incubated for 60 mins by scintillation counting based radioligand displacement assay; type: subcellular; in short: as §5
Mus musculus [36] = test: Anticonvulsant activity in Swiss mouse assessed as protection against seizures at 100 mg/kg, ip dosed 1 hr before initiation of maximal electroconvulsions by maximal electroshock test; type: functional; in short: as §2
Mus musculus [37] = test: Anticonvulsant activity in Swiss mouse assessed as protection against seizures at 100 mg/kg, ip dosed 0.5 hrs before pentylenetetrazole challenge by subcutaneous pentylenetetrazole seizure test; type: functional; in short: as §2
Mus musculus [38] = test: Protective index, ratio of neurotoxic TD50 in Swiss mouse by Chimney test to anticonvulsant ED50 in Swiss mouse measured at 0.25 hrs of time to peak effect by subcutaneous pentylenetetrazole seizure test; type: functional; in short: as §3

CCC(C(=O)N1CCN(c2cccc(C(F)(F)F)c2)CC1)N1C(=O)CCC1=O (racemic)
TD50 at 0.25 h [1]: 199 mg/kg
Activity (Mus musculus [2]): 75%
Activity (Mus musculus [3]): 100%
Activity (Mus musculus [4]): 0%
Activity (Mus musculus [5]): 75%
Ratio TD50/ED50 (Mus musculus [6]): 3.38
Activity (Mus musculus [7]): 50%
Activity (Mus musculus [8]): 75%
Activity (Mus musculus [9]): 75%
Activity (Mus musculus [10]): 50%
Activity (Mus musculus [11]): 25%
ED50 (Mus musculus [12]): 19.9 mg/kg
ED50 (Mus musculus [13]): 42.3 mg/kg
ED50 (Mus musculus [14]): 91.7 mg/kg
inhibition (Rattus norvegicus [15]): 8.8%
ED50 (Mus musculus [16]): 58.9 mg/kg
Activity (Mus musculus [17]): 25%
Activity (Mus musculus [18]): 100%
Activity (Mus musculus [19]): 50%
inhibition (Rattus norvegicus [20]): 69.5%
Ratio TD50/ED50 (Mus musculus [21]): 10
Activity (Mus musculus [22]): 75%
TD50 at 0.5 h [23]: 173 mg/kg
Activity (Mus musculus [24]): 100%
Activity (Mus musculus [25]): 100%
Activity (Mus musculus [26]): 75%
Activity (Mus musculus [27]): 50%
Activity (Mus musculus [28]): 50%
Ratio TD50/ED50 (Mus musculus [29]): 4.08
inhibition (Rattus norvegicus [30]): 9.5%
Ratio TD50/ED50 (Mus musculus [31]): 1.88
ED50 (Mus musculus [32]): 78.6 mg/kg
ED50 (Mus musculus [33]): 83.2 mg/kg
Ratio TD50/ED50 (Mus musculus [34]): 2.19
inhibition (Rattus norvegicus [35]): 8.4%
Activity (Mus musculus [36]): 0%
Activity (Mus musculus [37]): 75%
Ratio TD50/ED50 (Mus musculus [38]): 2.39
